Consider 24 molecules from ChEMBL document CHEMBL1140366, “Novel P1 chain-extended HIV protease inhibitors possessing potent anti-HIV activity and remarkable inverse antiviral resistance profiles” (Bioorg Med Chem Lett, 2005).

For assay [1], the system named is Human immunodeficiency virus. Nature of the assay: Inhibitory concentration against protease inhibitor-resistant mutant Human immuno deficiency virus (D545701) was determined in an MT-4 cell line. Conditions: Human immunodeficiency virus 1, MT4.
The subject of assay [2] is Human immunodeficiency virus. The assay can be described thus: Inhibitory concentration against protease inhibitor-resistant mutant Human immuno deficiency virus (EP13) was determined in an MT-4 cell line. Conditions: Human immunodeficiency virus 1, MT4.
Assay [3] relates to Human immunodeficiency virus. Nature of the assay: Inhibitory concentration against wild type Human immuno deficiency virus (HXB2) was determined in an MT-4 cell line. In kind it is functional, organism-based. Conditions: Human immunodeficiency virus 1, MT4.
Assay [4] relates to Rattus norvegicus. The assay can be described thus: Clearance in rats at 1.0 mg/kg iv dose. In kind it is functional, organism-based. More on the design: dose 1 mg/kg.
Assay [5] deals with Canis lupus familiaris. Nature of the assay: Bioavailability in dog at 0.5 mg/kg dose. In kind it is functional, organism-based.
In assay [6] the test system is Canis lupus familiaris. Nature of the assay: Clearance in dogs at 0.5 mg/kg dose. Further details: dose 0.5 mg/kg. In kind it is functional, organism-based.
The test system of assay [7] is Canis lupus familiaris. The assay can be described thus: Half life in dogs at 0.5 mg/kg iv dose. More on the design: dose 0.5 mg/kg. In kind it is functional, organism-based.
Assay [8] concerns Rattus norvegicus. Nature of the assay: Bioavailability in rats at 1.0 mg/kg iv dose. In kind it is functional, organism-based.
In assay [9] the test system is Rattus norvegicus. Nature of the assay: Half life in rat was determined at a dose 1.0 mg/kg. The format is functional, organism-based. More on the design: dose 1 mg/kg.
The subject of assay [10] is Rattus norvegicus. The assay can be described thus: Bioavailability of the compound in rat was determined; Dose at 1.0 mg/kg. In kind it is functional, organism-based.
The test system of assay [11] is Canis lupus familiaris. The assay can be described thus: Bioavailability in dog at 0.5 mg/kg dose co-administered with 4.0 mg/kg ritonavir. In kind it is functional, organism-based. In outline:
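Ritonavir-boosted bioavailability was calculated as the oral AUC with co-administered ritonavir divided by the IV AUC without ritonavir.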

For assay [12], the system named is Canis lupus familiaris. Nature of the assay: Clearance in dogs at 0.5 mg/kg iv dose. The format is functional, organism-based. More on the design: dose 0.5 mg/kg.
Assay [13] concerns Canis lupus familiaris. The assay can be described thus: Half life in dogs at 0.5 mg/kg iv dose co-administered with ritonavir 4.0 mg/kg. In kind it is functional, organism-based.

A word on the IC50: it is the concentration needed to halve the response being measured. A high value points to a need for much substance. On to `CNC(=O)NCCCCOc1ccc(C[C@H](NC(=O)O[C@H]2CO[C@H]3OCC[C@H]32)[C@H](O)CN(CC(C)C)S(=O)(=O)c2ccc3c(c2)OCO3)cc1`, for which the IC50 in assay [1] worked out at 22 nM; in assay [2] it was 26 nM; in assay [3], 60 nM.

With `COC(=O)NCCCCC(C)(C)CN(C[C@@H](O)[C@H](Cc1ccccc1)NC(=O)O[C@H]1CO[C@H]2OCC[C@H]21)S(=O)(=O)c1ccc2c(c1)OCO2`, the results for the IC50 in assay [1], in [2] and in assay [3] were 15 nM, 19 nM and 2.2 nM, respectively.

For `CC(=O)NCCCOc1ccc(C[C@H](NC(=O)O[C@H]2CO[C@H]3OCC[C@H]32)[C@H](O)CN(CC(C)C)S(=O)(=O)c2ccc3c(c2)OCO3)cc1`, the IC50 in [1] amounted to 20 nM; in assay [2] it was 18 nM; in assay [3], 57 nM.

Regarding `COC(=O)NCCCCOc1ccc(C[C@H](NC(=O)O[C@H]2CO[C@H]3OCC[C@H]32)[C@H](O)CN(CC(C)C)S(=O)(=O)c2ccc3c(c2)OCO3)cc1`, the IC50 in assay [1] came out at 6.6 nM; in [2], 2.6 nM; in assay [3], 2.6 nM.

As for `CC(C)CN(C[C@@H](O)[C@H](Cc1ccc(OCCCCNS(C)(=O)=O)cc1)NC(=O)O[C@H]1CO[C@H]2OCC[C@H]21)S(=O)(=O)c1ccc2c(c1)OCO2`, the IC50 was 9.2 nM in [1], 5.9 nM in [2] and 15 nM in assay [3].

On to `CC(C)CN(C[C@@H](O)[C@H](Cc1ccc(OCCNC(=O)N(C)C)cc1)NC(=O)O[C@H]1CO[C@H]2OCC[C@H]21)S(=O)(=O)c1ccc2c(c1)OCO2`, for which the concentration for half-maximal inhibition (IC50) in assay [1] is 11 nM; in assay [2], 9.1 nM; in assay [3], 37 nM.

As to `CNC(=O)NCCOc1ccc(C[C@H](NC(=O)O[C@H]2CO[C@H]3OCC[C@H]32)[C@H](O)CN(CC(C)C)S(=O)(=O)c2ccc3c(c2)OCO3)cc1`, the figures for the IC50 in assay [1], in assay [2] and in assay [3] were 130 nM, 131 nM and 200 nM, respectively.

On to `CC(C)CN(C[C@@H](O)[C@H](Cc1ccc(OCCCCN)cc1)NC(=O)O[C@H]1CO[C@H]2OCC[C@H]21)S(=O)(=O)c1ccc2c(c1)OCO2`, for which the 50% inhibitory concentration (IC50) in assay [1] was 28 nM; in [2], 14 nM; in assay [3] it was 15 nM.

In the case of `COC(=O)NCCCOc1ccc(C[C@H](NC(=O)O[C@H]2CO[C@H]3OCC[C@H]32)[C@H](O)CN(CC(C)C)S(=O)(=O)c2ccc3c(c2)OCO3)cc1`, the CL (mL.min-1.kg-1) was found to be 0.717 in assay [4] and 0.5 in assay [6]. The bioavailability in [5] was found to be 1%; in [8] it was 3%. Moreover, the T1/2 in assay [7] was determined as 66 min; in [9], 12 min. For the same molecule, the 50% inhibitory concentration (IC50) was found to be 7.1 nM in assay [1], 2.6 nM in assay [2] and 2.8 nM in assay [3].

For `CC(C)CN(C[C@@H](O)[C@H](Cc1ccccc1)NC(=O)O[C@H]1CCOC1)S(=O)(=O)c1ccc(N)cc1` [AMPRENAVIR], the half-maximal inhibitory concentration (IC50) in assay [1] was > 1000 nM; in [2], 440 nM; in assay [3], 130 nM.

Turning to `CC(C)(C)NC(=O)[C@@H]1CN(Cc2cccnc2)CCN1C[C@@H](O)C[C@@H](Cc1ccccc1)C(=O)N[C@H]1c2ccccc2C[C@H]1O` [INDINAVIR], the results for the IC50 in assay [1], in [2] and in assay [3] were 440 nM, 330 nM and 50 nM, respectively.

Take `CC(C)CN(C[C@@H](O)[C@H](Cc1ccc(OCCN)cc1)NC(=O)O[C@H]1CO[C@H]2OCC[C@H]21)S(=O)(=O)c1ccc2c(c1)OCO2`: the figures for the IC50 in assay [1], in assay [2] and in assay [3] were 130 nM, 150 nM and 180 nM, respectively.

Take `Cc1c(O)cccc1C(=O)N[C@@H](CSc1ccccc1)[C@H](O)CN1C[C@H]2CCCC[C@H]2C[C@H]1C(=O)NC(C)(C)C` [NELFINAVIR]: the values for the IC50 in assay [1], in [2] and in assay [3] were > 1000 nM, 450 nM and 320 nM, respectively.

`COC(=O)NCCOc1ccc(C[C@H](NC(=O)O[C@H]2CO[C@H]3OCC[C@H]32)[C@H](O)CN(CC(C)C)S(=O)(=O)c2ccc3c(c2)OCO3)cc1`: the results for the CL (mL.min-1.kg-1) in [4] and in [12] were 0.917 and 1.13, respectively. Moreover, the bioavailability came to 0% in assay [5], 1% in assay [10] and 33% in assay [11]. The IC50 was 7.1 nM in assay [1], 2.9 nM in assay [2] and 3 nM in [3]. The results for the T1/2 in [9] and in assay [13] were 96 min and 36 min, respectively.

With `COC(=O)N[C@H](C(=O)N[C@@H](Cc1ccccc1)[C@@H](O)CN(Cc1ccc(-c2ccccn2)cc1)NC(=O)[C@@H](NC(=O)OC)C(C)(C)C)C(C)(C)C` [ATAZANAVIR], the IC50 in [1] came out at 70 nM; in [2] it was 93 nM; in [3], 25 nM.

For the molecule `CC(C)CN(C[C@@H](O)[C@H](Cc1ccc(OCCNS(C)(=O)=O)cc1)NC(=O)O[C@H]1CO[C@H]2OCC[C@H]21)S(=O)(=O)c1ccc2c(c1)OCO2`, the IC50 in assay [1] amounted to 20 nM; in assay [2], 9.1 nM; in assay [3], 62 nM.

Take `CC(C)CN(C[C@@H](O)[C@H](Cc1ccc(OCCCNC(=O)N(C)C)cc1)NC(=O)O[C@H]1CO[C@H]2OCC[C@H]21)S(=O)(=O)c1ccc2c(c1)OCO2`: the 50% inhibitory concentration (IC50) in [1] is 11 nM; in assay [2] it was 11 nM; in [3], 25 nM.

`CC(C)CN(C[C@@H](O)[C@H](Cc1ccc(OCCCCNC(=O)N(C)C)cc1)NC(=O)O[C@H]1CO[C@H]2OCC[C@H]21)S(=O)(=O)c1ccc2c(c1)OCO2`: the IC50 in [1] came to 32 nM; in [2], 22 nM; in [3] it was 65 nM.

`CC(C)CN(C[C@@H](O)[C@H](Cc1ccc(OCCCN)cc1)NC(=O)O[C@H]1CO[C@H]2OCC[C@H]21)S(=O)(=O)c1ccc2c(c1)OCO2`: the concentration for half-maximal inhibition (IC50) is 65 nM in assay [1], 50 nM in assay [2] and 67 nM in [3].

As to `CC(=O)NCCOc1ccc(C[C@H](NC(=O)O[C@H]2CO[C@H]3OCC[C@H]32)[C@H](O)CN(CC(C)C)S(=O)(=O)c2ccc3c(c2)OCO3)cc1`, the half-maximal inhibitory concentration (IC50) in assay [1] is 53 nM; in assay [2], 52 nM; in assay [3], 140 nM.

Regarding `Cc1cccc(C)c1OCC(=O)N[C@@H](Cc1ccccc1)[C@@H](O)C[C@H](Cc1ccccc1)NC(=O)[C@H](C(C)C)N1CCCNC1=O` [LOPINAVIR], the 50% inhibitory concentration (IC50) was > 1000 nM in assay [1], 400 nM in assay [2] and 40 nM in [3].

Consider `CNC(=O)NCCCOc1ccc(C[C@H](NC(=O)O[C@H]2CO[C@H]3OCC[C@H]32)[C@H](O)CN(CC(C)C)S(=O)(=O)c2ccc3c(c2)OCO3)cc1`, for which the IC50 in assay [1] amounted to 43 nM; in [2], 56 nM; in assay [3] it was 119 nM.

For `CC(=O)NCCCCOc1ccc(C[C@H](NC(=O)O[C@H]2CO[C@H]3OCC[C@H]32)[C@H](O)CN(CC(C)C)S(=O)(=O)c2ccc3c(c2)OCO3)cc1`, the IC50 in assay [1] was 16 nM; in assay [2], 13 nM; in [3], 39 nM.

Take `CC(C)CN(C[C@@H](O)[C@H](Cc1ccc(OCCCNS(C)(=O)=O)cc1)NC(=O)O[C@H]1CO[C@H]2OCC[C@H]21)S(=O)(=O)c1ccc2c(c1)OCO2`: the IC50 came to 21 nM in assay [1], 20 nM in [2] and 41 nM in assay [3].
